# According to PubChem BioAssay:
# Active and inactive are the calls of the source. Cut-off read from the data, not from the text of the source, unless noted: active = inhibition above about 30%; inactive = the rest. Square brackets hold non-standard residues; d marks the D form. Peptide text beside a SMILES is read from it. * marks the point of attachment. ξ: configuration not given here. Piv = CC(C)(C)C(=O)*; ξNva = CCCC(N)C(=O)O
# Key:
# [1] = Her2 expression decrease, cell viability multiplex – SKBR3 breast tumor cells, AlphaScreen, ATP viability, primary screen (AID 461;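 active = Her2 level under about 52% in both replicate screens, with viability over 70% of control, limit read from the data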;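 for Her2 level: lower value means less Her2 protein in the cells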;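 for viability: percent of carrier control wells set as 100% viability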); settings: SKBR3 Her2 protein level, 18-24 h, measured here: SKBR3 viability, ATP luminescence, at 10 µM
# [2] = target: Receptor tyrosine-protein kinase erbB-2 (Homo sapiens) (UniProt P04626); assay: as above; settings: 18-24 h, at 10 µM, stronger effect = lower value
# [3] = reduced viability of SK-BR-3 breast cancer cells – cell-based, 24 h, human, pilot screen (AID 572;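 active = viability at or below 10% of carrier control in both of two separate runs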;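 note: compound exposure lasted between 18 and 24 h rather than exactly 24 h; 100% = carrier-treated control wells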); settings: SK-BR-3 viability, CellTiter-Glo luminescence, at 10 µM, stronger effect = lower value
# [4] = HUVEC growth inhibition – cell-based, human, primary screen (AID 575;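 active = viability at or below 30% in both replicate assays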;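 note: 100% = median of untreated cell wells with 0.1% DMSO on each plate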); settings: HUVEC proliferation, CellTiter-Glo luminescence, 72 h; at 10 µM; stronger effect = lower value
# How it was run: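 Material: primary human umbilical vein endothelial cells / Schedule: 72 h exposure, 37 °C, 5% CO2, 30 min RT equilibration / Signal: ATP-based CellTiter-Glo luminescent read / Read-out basis: percent of median DMSO-control luminescence / Control set: 32 DMSO-only cell-control wells (high), 32 MePR drug-control wells (low) per plate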
# [5] = H69AR cell proliferation blockers – human, duplicate replicates, primary screen (AID 580;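 active = viability at or under a set limit in both replicates, limit being median viability minus 3 SD, cut at about 48% in these data, passing the limit was not always enough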;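 note: 100% = mean luminescence of untreated wells and 0% = no signal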); settings: H69AR lung tumor cells viability, ATP luminescence, 72 h; at 10 µM; stronger effect = lower value
# [6] = MRP1 drug-resistance reversers in H69AR cells – cell-based, doxorubicin co-treatment, pilot screen (AID 601;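 active = viability loss from added drug above about 55%, and viability with drug at most 40%, in both replicates, limit read from the data, passing the limit was not always enough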); settings: CellTiter-Glo, 72 h, at 10 µM; for differential viability (reversal): stronger effect = higher value
# [7] = yeast transport mutant growth inhibition pilot in 384-well plates, post-Golgi transport modulator project (AID 636; in the data active = inhibition above about 31%); settings: absorbance 615 nm, about 18 h, stronger effect = higher value
# [8] = growth suppression of yeast trafficking mutant, preliminary HTS, modulators of trafficking downstream of Golgi apparatus project, 1536-format plate, OD 615 nm (AID 637); settings: yeast transport mutant growth, absorbance 615 nm, 18 h; stronger effect = higher value
# [9] = H69AR cells + 2 uM doxorubicin, measured here: viability with 2 uM doxorubicin, stronger effect = lower value
# [10] = H69AR cells, compound alone cytotoxicity
# Receptor tyrosine-protein kinase erbB-2 (Homo sapiens), sequence (P04626 whole entry, looked up): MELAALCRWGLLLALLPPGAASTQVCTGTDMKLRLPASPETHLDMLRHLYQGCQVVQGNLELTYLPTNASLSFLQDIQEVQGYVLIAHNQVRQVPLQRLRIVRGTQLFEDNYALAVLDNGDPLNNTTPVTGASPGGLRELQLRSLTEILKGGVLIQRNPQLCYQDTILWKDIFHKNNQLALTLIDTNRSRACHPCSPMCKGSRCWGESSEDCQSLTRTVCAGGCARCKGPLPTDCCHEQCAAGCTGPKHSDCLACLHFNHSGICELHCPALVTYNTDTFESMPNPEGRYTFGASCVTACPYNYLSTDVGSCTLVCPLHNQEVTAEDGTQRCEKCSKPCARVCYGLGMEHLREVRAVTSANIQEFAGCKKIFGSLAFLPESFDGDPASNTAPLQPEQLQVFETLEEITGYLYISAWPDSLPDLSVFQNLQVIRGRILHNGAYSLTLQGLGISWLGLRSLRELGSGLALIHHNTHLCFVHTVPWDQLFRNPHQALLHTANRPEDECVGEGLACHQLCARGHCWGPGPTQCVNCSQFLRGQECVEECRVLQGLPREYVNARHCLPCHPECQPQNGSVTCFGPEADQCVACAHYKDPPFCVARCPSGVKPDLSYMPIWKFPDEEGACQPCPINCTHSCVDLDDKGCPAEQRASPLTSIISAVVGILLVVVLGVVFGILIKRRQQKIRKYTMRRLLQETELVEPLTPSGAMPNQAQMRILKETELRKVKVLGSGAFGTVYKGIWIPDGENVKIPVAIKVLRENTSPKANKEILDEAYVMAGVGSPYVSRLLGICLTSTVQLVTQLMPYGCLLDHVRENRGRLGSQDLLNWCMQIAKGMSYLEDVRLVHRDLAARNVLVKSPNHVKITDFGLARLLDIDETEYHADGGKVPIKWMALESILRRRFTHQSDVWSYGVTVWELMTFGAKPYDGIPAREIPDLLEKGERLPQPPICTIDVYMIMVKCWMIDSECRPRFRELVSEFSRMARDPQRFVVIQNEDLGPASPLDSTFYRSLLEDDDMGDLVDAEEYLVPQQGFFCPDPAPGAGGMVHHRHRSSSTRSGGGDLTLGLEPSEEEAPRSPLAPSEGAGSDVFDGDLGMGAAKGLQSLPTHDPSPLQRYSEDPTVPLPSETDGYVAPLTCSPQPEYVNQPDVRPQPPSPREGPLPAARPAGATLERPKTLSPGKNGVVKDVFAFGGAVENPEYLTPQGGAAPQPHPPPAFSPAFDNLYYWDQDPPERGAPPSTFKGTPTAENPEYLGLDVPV
Structure (SMILES),viability [1],Her2 level [2],viability [3],viability [4],viability [5],differential viability (reversal) ([6]; H69AR cells + 2 uM doxorubicin),"viability [6, 9]","viability [6, 10]",inhibition [7],inhibition [8]
Cn1c(SCC(=O)N2CCN(c3cccc(Cl)c3)CC2)nnc1-c1ccncc1,84%,76% (inactive),84% (inactive),49.4% (inactive),79.8% (inactive),-18.5% (inactive),98.3%,79.8%,3.59% (inactive),-1.33% (inactive)
O=C(CN1CCOCC1)N1CCN(C(=O)CN2CCOCC2)CC1,102%,99.5% (inactive),102% (inactive),93.7% (inactive),104% (inactive),15.6% (inactive),88.9%,104%,-3.73% (inactive),1.97% (inactive)
Cc1nc2ccc(NC(=O)N3CCOCC3)cc2s1,87.5%,79.5% (inactive),87.5% (inactive),93.8% (inactive),89.8% (inactive),4.26% (inactive),85.6%,89.8%,-4.34% (inactive),-1.27% (inactive)
CCCC(NC(=O)CNC(=O)C(C)(C)C)C(=O)O (stereo not drawn) (Piv-Gly-[ξNva]-OH),91%,91.5% (inactive),91% (inactive),96.1% (inactive),97.5% (inactive),1.52% (inactive),96%,97.5%,-2% (inactive),-3.71% (inactive)
COc1cccc(-c2nnc(SCC(=O)N3CCCc4ccccc43)o2)c1,93.5%,87.5% (inactive),93.5% (inactive),60.4% (inactive),90.6% (inactive),4.79% (inactive),85.8%,90.6%,-4.61% (inactive),-3.33% (inactive)
Cc1sc2nc(CN3CCN(S(=O)(=O)c4cccc5nonc45)CC3)[nH]c(=O)c2c1C,102%,93.5% (inactive),102% (inactive),66.4% (inactive),87.9% (inactive),9.52% (inactive),78.4%,87.9%,-6.05% (inactive),0.5% (inactive)
CNC(=O)CC(C(=O)O)c1ccc(OC(C)C)cc1 (stereo not given),105%,85.5% (inactive),105% (inactive),92.3% (inactive),90% (inactive),4.31% (inactive),85.7%,90%,-5.07% (inactive),1.75% (inactive)
O=C(CN1C(=O)CC(c2ccco2)Sc2ccccc21)Nc1ccccc1F (stereo not given),82.5%,82% (inactive),82.5% (inactive),72.2% (inactive),84.3% (inactive),3.75% (inactive),80.6%,84.3%,0% (inactive),-0.83% (inactive)
COCCNC(=O)C(c1ccc(C)o1)N(Cc1ccc(F)cc1)C(=O)Cn1nnc2ccccc21 (stereo not given),89.5%,95% (inactive),89.5% (inactive),95.7% (inactive),97.8% (inactive),3.14% (inactive),94.7%,97.8%,6.62% (inactive),-1.31% (inactive)
CCOC(=O)C1CCN(c2c(N3CCCC(C(=O)OCC)C3)c(=O)c2=O)CC1 (stereo not given),103%,119% (inactive),103% (inactive),97.1% (inactive),96.9% (inactive),-3.29% (inactive),100%,96.9%,2.31% (inactive),-2% (inactive)
Cn1c(CNc2nc(-c3ccccc3)cs2)nnc1SCC(=O)N1CCc2ccccc21,96.5%,97.5% (inactive),96.5% (inactive),81.8% (inactive),93.3% (inactive),9.91% (inactive),83.4%,93.3%,-1.62% (inactive),7.14% (inactive)
Cn1c(=O)cc(SCC(=O)N2CCOCC2)c2ccc(Cl)cc21,108%,99.5% (inactive),108% (inactive),76.1% (inactive),93.2% (inactive),9.88% (inactive),83.3%,93.2%,-2.37% (inactive),-1.61% (inactive)
COc1ccc(N(CC(=O)N2c3ccccc3CC2C)S(=O)(=O)c2c(C)noc2C)cc1 (stereo not given),88.5%,88.5% (inactive),88.5% (inactive),70.3% (inactive),83% (inactive),-16.9% (inactive),99.9%,83%,-4.53% (inactive),1.97% (inactive)
CCOc1cc(NC(=O)c2ccco2)c(OCC)cc1NC(=O)CCC(=O)NCc1cccnc1,95.5%,100% (inactive),95.5% (inactive),88.1% (inactive),86.1% (inactive),-4.71% (inactive),90.8%,86.1%,-1.43% (inactive),-4.17% (inactive)
CCOC(=O)c1ccc(CC2S/C(=C(\C#N)C(C)=O)NC2=O)cc1 (stereo not given),91.5%,89.5% (inactive),91.5% (inactive),95.7% (inactive),89.6% (inactive),-4.15% (inactive),93.7%,89.6%,-6.53% (inactive),1.94% (inactive)
Cc1[nH]c(=O)[nH]c(=O)c1S(=O)(=O)N1CCCC(C(=O)NCc2ccco2)C1 (stereo not given),102%,80% (inactive),102% (inactive),96.3% (inactive),86.4% (inactive),-1.73% (inactive),88.1%,86.4%,-3.82% (inactive),0.67% (inactive)

Structure (SMILES),viability [1],Her2 level [2],viability [3],viability [4],viability [5],differential viability (reversal) ([6]; H69AR cells + 2 uM doxorubicin),"viability [6, 9]","viability [6, 10]",inhibition [7],inhibition [8]
CCCOc1ccc(-c2nnn(CC(=O)Nc3cccc(C(=O)OC)c3)n2)cc1,100%,98% (inactive),100% (inactive),64.3% (inactive),48% (active),-5.98% (inactive),54%,48%,1.87% (inactive),21.1% (inactive)
CCOC(=O)c1sc(NC(=O)CSc2nnc3c4ccccc4n(CC)c3n2)nc1C,83.5%,104% (inactive),83.5% (inactive),104% (inactive),96.2% (inactive),-0.44% (inactive),96.7%,96.2%,1.67% (inactive),-3.33% (inactive)
c1ccc(Cn2nnc3c(N4CCC5(CC4)OCCO5)ncnc32)cc1,105%,92.5% (inactive),105% (inactive),103% (inactive),90.7% (inactive),-8.68% (inactive),99.3%,90.7%,-1.05% (inactive),4.03% (inactive)
CC1CCN(S(=O)(=O)c2ccc(NC(=O)CSc3nnnn3C)cc2)CC1,94.5%,103% (inactive),94.5% (inactive),76.3% (inactive),101% (inactive),22% (inactive),78.7%,101%,-5.92% (inactive),-3.49% (inactive)
COc1ccccc1C(=O)Nc1ccc(S(=O)(=O)N2CCCC2)cc1,95.5%,76.5% (inactive),95.5% (inactive),81.9% (inactive),94.5% (inactive),16.2% (inactive),78.4%,94.5%,-4.93% (inactive),0.49% (inactive)
CC(C)OC(=O)C(CC(=O)O)NCc1ccccc1 (stereo not given),98%,91.5% (inactive),98% (inactive),97.5% (inactive),91.6% (inactive),3.69% (inactive),88%,91.6%,-2.63% (inactive),-1.29% (inactive)
CCc1nnc(NC(=O)c2ccc(COc3ccc(C)cc3)o2)s1,104%,93.5% (inactive),104% (inactive),99.5% (inactive),106% (inactive),-4.93% (inactive),111%,106%,-3.01% (inactive),-3.17% (inactive)
Cc1cc(Oc2ccccc2)nc(-c2ccccc2)n1,100%,112% (inactive),100% (inactive),92.7% (inactive),99.1% (inactive),7.91% (inactive),91.2%,99.1%,-1.17% (inactive),-5.25% (inactive)
Nc1nnn(Cc2ccccc2)n1,93.5%,92% (inactive),93.5% (inactive),100% (inactive),119% (inactive),22.1% (inactive),97.3%,119%,-5.21% (inactive),-6.98% (inactive)
Cc1ccc(NC(=O)C2CCCN(S(=O)(=O)c3cnc[nH]3)C2)cc1F (stereo not given),104%,94% (inactive),104% (inactive),111% (inactive),95.1% (inactive),-0.16% (inactive),95.3%,95.1%,-3.73% (inactive),-3.11% (inactive)
C/C(=C\c1cc(C(=O)O)c(C)o1)CO,102%,126% (inactive),102% (inactive),108% (inactive),89.1% (inactive),-8.12% (inactive),97.2%,89.1%,-5.13% (inactive),-0.33% (inactive)
COc1ccc(C(CC(=O)O)NC(=O)c2ccccc2)cc1OC (stereo not given),110%,101% (inactive),110% (inactive),94.6% (inactive),83.6% (inactive),-6.46% (inactive),90.1%,83.6%,0.78% (inactive),-6.33% (inactive)
FC(F)(F)c1cc(-c2ccccc2)nc(N2CCCCC2)n1,101%,102% (inactive),101% (inactive),101% (inactive),98.1% (inactive),-3% (inactive),101%,98.1%,-4.53% (inactive),5.57% (inactive)
C=CCn1c(COc2ccccc2F)nnc1SCC(=O)N1CC(=O)Nc2ccccc21,92%,104% (inactive),92% (inactive),109% (inactive),92.2% (inactive),2.88% (inactive),89.3%,92.2%,-4.46% (inactive),51.5% (active)
COc1ccc(S(=O)(=O)N2CCN(C3CCCCCCC3)CC2)cc1,87.5%,89.5% (inactive),87.5% (inactive),106% (inactive),93.9% (inactive),-6.63% (inactive),100%,93.9%,-2.11% (inactive),-0.98% (inactive)
CCOC(=O)c1cn(CC)c2cc(N3CCOCC3)c(F)cc2c1=O,104%,106% (inactive),104% (inactive),94.6% (inactive),90.8% (inactive),-10.3% (inactive),101%,90.8%,2.16% (inactive),-0.63% (inactive)
